Test results: PubChem BioAssay
Values without a mark were called inactive. Results filed as inconclusive are left out. Activity calls are given as the source filed them.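 The calls were made as follows, unless noted: active = RAM network inhibition above 8.4% in each of two replicates, 3 SD over the compound average; inconclusive = above 8.4% inhibition in only one replicate; inactive = 8.4% inhibition or less in each replicate.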

What was measured:
[1] = S. cerevisiae growth inhibition in permissive medium (OD615), pilot counter-assay for S. cerevisiae lifespan shortening project, permissive growth control (AID 705;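 active = growth inhibition above 25% in both replicates, a cutoff set 3 SD above the mean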); details: OD615, 24 h, at 10 µM, stronger effect = higher value
Procedure, shortened: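 System: S. cerevisiae with engineered DeaD lifespan system. Medium: SC raffinose/galactose permissive medium. Doses: single compound dose of 10 µM, 0.25% DMSO final. Schedule: 24 h exposure, 30 °C. Measured by: OD615 turbidity read. Read-out: growth inhibition.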

[2] = S. cerevisiae growth inhibition in restrictive medium, OD615, pilot screen, restrictive growth control, yeast lifespan reduction project (AID 706;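 active = growth inhibition above a set limit, 3 SD over mean compound inhibition, in both replicates, cut at about 43% in these data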;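 also: modified DeaD lifespan yeast strain shifted to restrictive glucose medium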); details: OD615, 48 h, at 10 µM, stronger effect = higher value
Procedure, shortened: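 Assay system – genetically modified Saccharomyces cerevisiae, DeaD replicative lifespan assay strain · Medium – CSMM-D glucose medium · Doses – 10 µM compound, 0.25% DMSO · Times – 4 h pre-incubation, 48 h exposure at 30 °C · Signal – optical density at 615 nm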

[3] = doxorubicin toxicity protection in MRP-1 cells – H69AR cells, CellTiter-Glo, duplicate, MRP-1 activator project, pilot screen (AID 807;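 active = viability increase at or above a cutoff of the median across tested compounds plus 3 SD, cut at about 8.5% in these data, passing the limit was not always enough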;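 also: compound pretreatment 18-22 h then 72 h combined with doxorubicin; 0% = doxorubicin alone and 100% = vehicle without doxorubicin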); details: H69AR viability with doxorubicin, CellTiter-Glo luminescence; at 10 µM; stronger effect = higher value
[4] = viability of HCT116 without oncogenic beta-catenin – human colon tumor cells, pilot screen (AID 823;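 active = cell viability at or below a set limit in both duplicate runs, the limit being the all-compound median minus 4 SD, cut at about 23% in these data, passing the limit was not always enough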;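 also: 0% = wells killed by 20 µM Hyamine and 100% = untreated DMSO cell wells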); details: HCT116 beta-catenin knockout viability, CellTiter-Glo, 60 h; at 10 µM; stronger effect = lower value
[5] = viability of PTEN-null HCT116 cells – cell-based, HCT116 clonal line, CellTiter-Glo, pilot screen (AID 824;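 active = viability at or below 27.92% in each of two runs, the all-compound median minus 4 SD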;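 also: 0% = 20 µM Hyamine control and 100% = vehicle cell control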); details: HCT116 PTEN-deleted viability, 60 h, at 10 µM, stronger effect = lower value
[6] = RAM pathway blockade in budding yeast – dse1pr::URA3 reporter, 5-FOA selection, pilot screen (AID 869;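 active = inhibition over a set limit, the all-compound mean plus 3 SD, in both replicate runs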;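 also: 0% = DMSO wells with no growth and 100% = 10 µM 1-NA-PP1 with full growth; RAM network block rescues cells from 5-FOA so hits raise OD615 growth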); details: S. cerevisiae dse1pr::URA3 5-FOA growth, OD615, 2 d; at 10 µM; stronger effect = higher value; strain carries analog-sensitive mutant Cbk1 kinase
[7] = RAM signaling pathway blockade in yeast – S. cerevisiae, Pdr1DBD-CYC8 efflux-inhibited sensitized strain, primary screen (AID 1298);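 also: 0% = DMSO untreated cells without growth and 100% = 10 µM 1-NA-PP1 full growth; higher means more yeast growth rescued from 5-FOA killing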; details: S. cerevisiae cbk1-as DSE1-URA3 strain, 5-FOA growth OD615, 2 d; at 50 µM; stronger effect = higher value

Row | Structure (SMILES) | growth inhibition [1] [%] | growth inhibition [2] | viability increase [3] [%] | viability [4] [%] | viability [5] [%] | inhibition [6] [%] | RAM network inhibition [7] [%]
1 | CCCC(=O)NCCCc1nc2ccccc2n1C | -3.69 | -0.54% | -1.21 | 97.1 | 105 | -0.03 | 2.78
2 | COc1ccc(C/C(N)=N/n2cnnc2)cc1 | 2.64 | -3.72% | 0.39 | 100 | 106 | 0.64 | 3.02
3 | O=C(Cn1c(=O)[nH]c2ccsc2c1=O)NC1CCCCC1 | -3.32 | -5.46% | 0.65 | 94.9 | 93.9 | 1.41 | -1.43
4 | CN1CCN(c2nc3c(c(=O)n(C)c(=O)n3C)n2CCSc2nc3ccccc3s2)CC1 | -5.4 | -16.2% | -3.94 | 100 | 96.1 | 1.37 | 3.29
5 | CCOC(=O)C1CCCN(C(=O)N2CCOCC2)C1 (configuration not stated) | -4.19 | -5.3% | -0.82 | 97.6 | 99.1 | -0.095 | 0.21
6 | c1cncc(-c2noc(-c3ccco3)n2)c1 | -5.2 | 7% | 1.76 | 96.7 | 94.2 | 1.41 | 4.61
7 | Cc1nc2sc(C(c3ccco3)N3CCN(c4ccc(F)cc4)CC3)c(O)n2n1 (configuration not stated) | 0.055 | -7.21% | -0.62 | 107 | 99.9 | 1.52 | 3.54
8 | CCOc1ccc(N(CC(=O)O)S(=O)(=O)c2ccc(OC)c(OC)c2)cc1 | -8.3 | -13.4% | -0.45 | 95.5 | 95.3 | 1.32 | 1.05
9 | COc1cccc(-c2nc(CS(=O)CC(=O)NCc3ccc4c(c3)OCO4)c(C)o2)c1 (configuration not stated) | -3.78 | 14.7% | 0.74 | 97.2 | 101 | 3 | 4.76
10 | CCOC(=O)N1CCN(C(=O)c2ccc3c(c2)N(CC)CCS3)CC1 | -2.54 | 2.25% | -0.26 | 101 | 97 | 1.89 | -1.13
11 | COc1ccc(C(=O)Nc2cc3c(cc2C#N)OCO3)cc1S(=O)(=O)N1CCN(C)CC1 | -18.3 | -21.2% | 1.53 | 100 | 101 | 0.975 | 5.27
12 | c1ccc(Cc2nnc3sc(-c4ccc5c(c4)OCCO5)nn23)cc1 | 4.51 | 55.8% (active) | 0.47 | 105 | 93.5 | 1.33 | 12.8
13 | CCCNc1nc2c(c(=O)[nH]c(=O)n2C)n1Cc1ccc(F)cc1 | -1.32 | -1.12% | -2 | 104 | 92.9 | 0.945 | 0.57
14 | Cc1ccc(S(=O)(=O)CC(C)N2CCOCC2)c(S(=O)(=O)CC(C)N2CCOCC2)c1 (configuration not stated) | -6.09 | -0.82% | 1.48 | 97 | 94.4 | 0.7 | 1.89
15 | COC(=O)c1ccc(CSc2nc3c(c(=O)n2-c2ccc(Br)cc2)SCC3)o1 | -15.5 | -19.8% | -3.79 | 80.9 | 76 | 1.67 | 7.53
16 | CC(=O)c1ccc(-n2nncc2C)cc1 | -4.02 | -11.6% | -3.63 | 108 | 95.6 | 0.965 | 2.75
17 | CC1=C(C(N)=O)C(c2ccccc2)n2nc(-c3cccc(C)c3)nc2N1 (configuration not stated) | 3.1 | 2.56% | -2.74 | 98.9 | 97.1 | 0.79 | 3.91
18 | COc1cccc(C(=O)Nc2ccc3nc(N4CCOCC4)cc(C)c3c2)c1 | -7.63 | 0.38% | -6.58 | 95.7 | 85.9 | 0.845 | 2.45

Row | Structure (SMILES) | growth inhibition [1] [%] | growth inhibition [2] | viability increase [3] [%] | viability [4] [%] | viability [5] [%] | inhibition [6] [%] | RAM network inhibition [7] [%]
19 | O=C1CC(c2nc3ccccc3[nH]2)CN1c1ccccc1F (configuration not stated) | 3.64 | -1.12% | -0.52 | 98.3 | 92.5 | 0.355 | 1.89
20 | COc1ccc(C2C(C(=O)c3ccco3)=C(O)C(=O)N2Cc2cccnc2)cc1OC (configuration not stated) | -4.18 | 6.84% | -3.78 | 102 | 98.7 | 0.875 | 0.66
21 | CC(C)CCOC(=O)C1C2C=CC3(CN(Cc4cccs4)C(=O)C13)O2 (configuration not stated) | -9.53 | 2.99% | -0.61 | 94.3 | 91.2 | 0.305 | 2.76
22 | O=C(CN1C(=O)C2C3C=CC(C3)C2C1=O)Nc1ccc2nccnc2c1 (configuration not stated) | 7.15 | -1.04% | -1.76 | 105 | 95.2 | 2.29 | 0.31
23 | O=C(NCCCc1ccccc1)c1ccncc1 | 1.08 | 0.81% | -0.23 | 98.4 | 99.4 | 0.45 | 6.46
24 | C=CCNc1ncnc2ccc(Br)cc12 | 2.36 | 9.25% | -5.67 | 84.1 | 75.8 | 1.87 | 4.09
25 | CCC(Sc1ccc2nnc(-c3cccnc3)n2n1)C(=O)O (configuration not stated) | -18.7 | -14.8% | -0.8 | 100 | 95.8 | 2.44 | 6.69
26 | CCCC(NS(=O)(=O)c1ccc(OC)cc1)C(=O)O (configuration not stated) | -8.86 | -7.75% | -1.16 | 90.1 | 95.4 | 1.29 | 3.19
27 | CC1CC(C(O)c2ccccn2)C(=O)C(C(O)c2ccccn2)C1 (configuration not stated) | 9.67 | -1.25% | -3.28 | 97.8 | 90.3 | 0.35 | -0.58
28 | CC(Oc1ccccc1F)C(=O)NCCN1CCCCC1 (configuration not stated) | -9.04 | -8.32% | -0.4 | 91.9 | 93.6 | 0.865 | 3.01
29 | COc1ccc(C(=O)c2cnc(C(C)C)n2C)cc1 | -3.74 | -9.59% | 2.12 | 98.2 | 90.2 | 1.88 | 4.97
30 | Cc1cccn2cc(-c3ccc(S(=O)(=O)N4CCOCC4)cc3)nc12 | -12.6 | -19.7% | -1.3 | 83.5 | 91 | 1.75 | 2.29
31 | COc1ccc(C2N(c3cccc(Cl)c3)C(=O)C3CCCN32)cc1 (configuration not stated) | 6.5 | 6.72% | -2.85 | 102 | 98.1 | 0.115 | -1.65
32 | CC1=C(C(=O)OC(C)C)C(c2ccc(Br)s2)NC(=O)N1C (configuration not stated) | -17 | -22.3% | 0.85 | 70.6 | 77 | 0.54 | 2.29
33 | CCNc1nc2c(c(=O)[nH]c(=O)n2C)n1CC(C)C | -5.42 | -2.34% | -2.15 | 106 | 100 | 0.05 | 2.92
34 | CCC(=O)c1cc2c(cc1NC(=O)c1cccs1)OCCO2 | -5.85 | -7.54% | -6.83 | 69.2 | 75.2 | 1.38 | 9.21
35 | CCOC(=O)c1[nH]c2ccccc2c1NC(=O)c1ccc2c(c1)OCO2 | -2.92 | -6.88% | -4.72 | 85.6 | 85.6 | 1.8 | 2.88
36 | CCCC(=O)NCCCc1nc2ccccc2n1CCC | -2.54 | -20.1% | -1.65 | 102 | 95.1 | 1.56 | 3.21
